From ChEMBL document CHEMBL1926564, “Design, synthesis and biological activity of original pyrazolo-pyrido-diazepine, -pyrazine and -oxazine dione derivatives as novel dual Nox4/Nox1 inhibitors” (Bioorg Med Chem, 2011) come the findings set out here.

One may read the Ki as a measure of affinity in units of concentration, obtained from inhibition or displacement. The clearance is the volume of plasma or blood freed of the substance per unit of time. The low end stands for a low capacity for elimination, the high end for a high capacity for elimination. As usually defined, the AUC(0-inf) is the area under the concentration-time curve extrapolated to infinity. The term bioavailability denotes dose-corrected exposure relative to a reference, in per cent. The Cmax is the highest concentration seen after dosing. What is called Tmax is the time at which the peak concentration occurs. One may read the CL/F as the apparent clearance, not corrected for the fraction that reaches the circulation. In general, efflux ratio refers to a quotient of directional permeabilities that is used to spot active efflux. As usually defined, the logD is lipophilicity at a set pH, counting ionised and neutral species. Lower therefore signals lower lipophilicity. The term fraction unbound denotes the share of the substance not bound to proteins or other matrix. High values mean weak binding, low ones extensive binding.

Molecules are shown by their SMILES.

The target of one series is T1, NADPH oxidase 1 (Homo sapiens, UniProt Q9Y5S8).
T1 sequence (Q9Y5S8 whole entry): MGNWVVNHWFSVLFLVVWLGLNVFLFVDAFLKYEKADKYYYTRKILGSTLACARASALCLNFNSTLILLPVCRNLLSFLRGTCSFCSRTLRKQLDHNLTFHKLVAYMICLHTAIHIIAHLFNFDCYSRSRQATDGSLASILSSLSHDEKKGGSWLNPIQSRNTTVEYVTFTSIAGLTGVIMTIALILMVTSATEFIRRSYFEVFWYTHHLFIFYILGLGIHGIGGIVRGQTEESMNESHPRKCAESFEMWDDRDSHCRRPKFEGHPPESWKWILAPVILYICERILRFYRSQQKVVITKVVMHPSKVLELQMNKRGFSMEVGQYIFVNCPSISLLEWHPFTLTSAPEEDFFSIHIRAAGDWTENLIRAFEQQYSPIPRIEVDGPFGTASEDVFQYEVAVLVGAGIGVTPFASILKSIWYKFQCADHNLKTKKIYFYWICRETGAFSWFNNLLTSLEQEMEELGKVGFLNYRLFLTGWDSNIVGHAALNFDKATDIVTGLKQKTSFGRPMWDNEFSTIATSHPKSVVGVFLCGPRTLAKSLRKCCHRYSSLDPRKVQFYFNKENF
The experiment in a line: Antagonist activity at human NOX1 expressed in CHO cell membrane coexpressing tetracylin repressor assessed as inhibition of ROS production after 20 mins by cell-free amplex red assay. The series is classed as functional. The gist of the method: (§1)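 Membranes from tetracycline-induced (24 h) Nox-expressing cells or human PMN (Nox2), sucrose-gradient purified; or xanthine oxidase. Incubated in PBS with Amplex Red, HRP and cofactors; NADPH (Nox) or xanthine starts ROS. Compound 1 nM–100 µM, 20 min at 37 °C, plate-reader. Background without membranes or agonist. Ki by Cheng-Prusoff; mean of ≥3 experiments in triplicate.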

The next series deals with T2, NADPH oxidase 2 (Homo sapiens, UniProt P04839).
T2 sequence (P04839 whole entry): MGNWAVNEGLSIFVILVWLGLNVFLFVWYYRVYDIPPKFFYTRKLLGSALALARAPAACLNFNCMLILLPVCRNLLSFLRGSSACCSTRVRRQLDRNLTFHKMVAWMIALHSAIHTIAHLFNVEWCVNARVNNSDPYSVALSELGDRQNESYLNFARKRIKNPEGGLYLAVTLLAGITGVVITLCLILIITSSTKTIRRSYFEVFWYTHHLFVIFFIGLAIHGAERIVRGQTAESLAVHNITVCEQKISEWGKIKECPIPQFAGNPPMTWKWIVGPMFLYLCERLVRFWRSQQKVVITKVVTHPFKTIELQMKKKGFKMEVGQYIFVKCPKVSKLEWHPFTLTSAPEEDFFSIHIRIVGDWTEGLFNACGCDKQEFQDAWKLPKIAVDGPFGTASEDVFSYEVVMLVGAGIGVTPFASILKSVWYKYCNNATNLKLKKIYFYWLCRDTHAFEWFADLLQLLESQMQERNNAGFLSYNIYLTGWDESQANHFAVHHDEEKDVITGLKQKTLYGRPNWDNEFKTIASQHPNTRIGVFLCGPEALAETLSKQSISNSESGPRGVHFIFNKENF
The experiment in a line: Antagonist activity at human NOX2 in human polymorphonuclear cell membrane assessed as inhibition of ROS production after 20 mins by cell-free amplex red assay. The series is classed as functional. Put shortly:
as §1

In the next series the target is T3, NADPH oxidase 4 (Homo sapiens, UniProt Q9NPH5).
T3 sequence (Q9NPH5 whole entry): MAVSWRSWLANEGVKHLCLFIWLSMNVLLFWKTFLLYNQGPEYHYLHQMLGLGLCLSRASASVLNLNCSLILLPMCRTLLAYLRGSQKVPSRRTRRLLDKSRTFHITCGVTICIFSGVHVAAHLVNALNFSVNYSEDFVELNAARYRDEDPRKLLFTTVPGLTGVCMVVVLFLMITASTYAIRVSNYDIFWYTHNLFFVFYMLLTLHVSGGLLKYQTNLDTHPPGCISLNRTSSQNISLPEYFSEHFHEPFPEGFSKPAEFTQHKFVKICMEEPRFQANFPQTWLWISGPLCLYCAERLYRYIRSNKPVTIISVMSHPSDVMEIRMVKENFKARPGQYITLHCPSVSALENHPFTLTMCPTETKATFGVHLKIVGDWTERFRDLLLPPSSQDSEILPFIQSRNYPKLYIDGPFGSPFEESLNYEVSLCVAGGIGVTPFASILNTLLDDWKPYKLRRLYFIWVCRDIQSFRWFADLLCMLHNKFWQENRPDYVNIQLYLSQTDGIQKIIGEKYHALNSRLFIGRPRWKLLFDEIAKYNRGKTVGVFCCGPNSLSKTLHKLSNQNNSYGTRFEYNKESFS
The experiment in a line: Antagonist activity at human NOX4 expressed in CHO cell membrane coexpressing tetracylin repressor assessed as inhibition of ROS production after 20 mins by cell-free amplex red assay. The following applies: in the assay text read “HEK293 cell membrane” for “CHO cell membrane”. The series is classed as functional. The gist of the method:
as §1

The nature of series [1]: Clearance in Sprague-Dawley rat at 5 mg/kg, iv. The series is classed as ADME, organism-based. Conditions: in vivo. Set-up: dose 5 mg/kg, route intravenous. The gist of the method: (§2)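 Rats in two groups of three: 5 mg/kg iv in EDPW (10% EtOH, 10% DMA, 30% PG, 50% water) or 10 mg/kg oral in aqueous 0.5% CMC/0.25% Tween 20. Carotid arterial cannula blood sampled up to 24 h. Plasma levels by LC/MS/MS (LLOQ 1.00 ng/mL); noncompartmental analysis.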

A short description of series [2]: Volume of distribution at steady state in Sprague-Dawley rat at 5 mg/kg, iv. Conditions: in vivo, read-out: Vdss. Set-up: dose 5 mg/kg, route intravenous. It is filed as ADME, organism-based. The gist of the method: as §2
The nature of series [3]: AUC (infinity) in Sprague-Dawley rat at 10 mg/kg, po. The series is classed as ADME, organism-based. Further details: dose 10 mg/kg, route oral, time infinity. Conditions: plasma. Put shortly:
as §2

The nature of series [4]: Oral bioavailability in Sprague-Dawley rat at 10 mg/kg. It is filed as ADME, organism-based. The following applies: in vivo. The gist of the method:
as §2

Series [5] in a line: Cmax in Sprague-Dawley rat at 10 mg/kg, po. The series is classed as ADME, organism-based. Further details: dose 10 mg/kg, route oral. Conditions: in vivo. Put shortly: as §2
The nature of series [6]: Tmax in Sprague-Dawley rat at 10 mg/kg, po. Further details: dose 10 mg/kg, route oral. The series is classed as ADME, organism-based. The following applies: in vivo. The gist of the method:
as §2

Series [7] in a line: Clearance in Sprague-Dawley rat at 10 mg/kg, po. It is filed as ADME, organism-based. Further details: dose 10 mg/kg, route oral. The following applies: in vivo. Put shortly:
as §2

Series [8] in a line: Clearance in human liver microsomes assessed per mg of protein at 0.5 uM. It is filed as ADME, Microsome. Conditions: read-out: CLH. Put shortly:
(§3)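 Pooled rat (male Sprague Dawley) or human (mixed-sex) liver microsomes at 0.5 mg/mL final, 0.1 M phosphate pH 7.4, compound 0.5 µM final, 0.25% DMSO, 37 °C; 1 mM NADPH starts reaction. Sampled 0–45 min, methanol quench with internal standard, LC/MS-MS; intrinsic clearance from compound loss.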
(In general: Liver microsomes are vesicles of endoplasmic reticulum, rich in cytochrome P450 enzymes.)

The nature of series [9]: Clearance in Sprague-Dawley rat liver microsomes assessed per mg of protein at 0.5 uM. The series is classed as ADME, Microsome. The following applies: read-out: CLH. Put shortly:
as §3

Series [10] in a line: Efflux ratio of apparent permeability across human Caco2 cells at 10 uM after 2 hrs. The series is classed as ADME, cell-based. Conditions: Caco-2. Put shortly:
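Caco-2 monolayers grown 20 days, TEER >800 ohm·cm². Compound 10 µM final in HBSS pH 6.5 (1% DMSO), dosed apical (A→B) or basolateral (B→A), 2 h at 37 °C; both compartments sampled, LC–MS/MS cassette analysis with 5-point calibration.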
Background: Caco-2 cells form a polarised layer with tight junctions and transporters.

The nature of series [11]: Lipophilicity, log D of the compound at pH 7.4. It is filed as physicochemical. Conditions: buffer.
A short description of series [12]: Fraction unbound in rat plasma containing 50% plasma protein. It is filed as ADME, cell-free. Put shortly: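 Rat plasma protein binding in 50% plasma; fraction unbound reported.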

For `Cl.O=c1c2c3n(c(=O)cc2[nH]n1-c1ccccc1Cl)CCCN(Cc1ccccc1)C3`, the inhibition constant (Ki) was found to be 101 nM on NADPH oxidase 1, 1340 nM at NADPH oxidase 2 and 72 nM at NADPH oxidase 4. The clearance in [1] was 2.17 mL/min/kg. Also, the Vd in series [2] was 0.28 L/kg. This compound also had an AUC(0-inf) in series [3] of 41400 ng·h/mL. In addition, in series [4], the bioavailability stood at 53%. For the same compound, in [5], the Cmax worked out at 14900 ng/mL. In addition, in series [6], the Tmax worked out at 19.8 min. The CL/F in [7] was 4.33 mL/min/kg. Further, the microsomal CLint at 0.5 µM amounted to 35 µL/min/mg in [8] and 64 µL/min/mg in series [9]. Moreover, the efflux ratio at 2 h, 10 µM in series [10] was determined as 0.48. Further, in [11], the logD was 2.23. This compound showed a fraction unbound in series [12] of 0.12.
Take `Cl.O=c1c2c3n(c(=O)cc2[nH]n1-c1ccccc1Cl)CCCN(Cc1ccccn1)C3`: the figures for the Ki at NADPH oxidase 1, on NADPH oxidase 2 and at NADPH oxidase 4 were 113 nM, 1140 nM and 67 nM, respectively. The compound further gave a clearance in series [1] of 7.67 mL/min/kg. Moreover, in [2], the Vd stood at 0.47 L/kg. In series [3], this compound had an AUC(0-inf) of 9900 ng·h/mL. In series [4], this compound displayed a bioavailability of 42%. The Cmax in series [5] amounted to 11300 ng/mL. Also, the Tmax in series [6] turned out to be 15 min. This compound also had a CL/F in series [7] of 17 mL/min/kg. In addition, the microsomal CLint at 0.5 µM is 13.9 µL/min/mg in [8] and 27.5 µL/min/mg in series [9]. Further, the efflux ratio at 2 h, 10 µM in [10] is 10.1. The compound also displayed a logD in series [11] of 1.1. This compound came in with a fraction unbound in [12] of 0.026.
